In the library only some 1.9% were active in any assay of this set; here they are far more common.
FID counter: compounds displacing fluorescent DNA intercalator, primary screen, artefact control for HCV NS3 helicase inhibitor project, biochemical, FID fluorescence; DNA fluorescent intercalator displacement; inhibition, % at 7.9 µM; actives 0.17% (n = 290,000); AID 1845, 2009; in the data active = inhibition above about 37%;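 also: higher means more ethidium bromide displaced from hairpin DNA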
HCV NS3 hel inh: inhibitors of HCV NS3 helicase, primary screen, biochemical, Cy5 molecular beacon fluorescence. Hepatitis C virus NS3 helicase. NS3 helicase DNA unwinding. inhibition, % at 10.9 µM. actives 0.56% (n = 290,000). AID 1800, 2009;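 active = inhibition above the mean of all tested compounds plus 3 SD, set per campaign, cut at about 35% in these data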
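Assay system – hepatitis C virus NS3 helicase domain fragment enzyme · Buffer or medium – MOPS pH 6.5, MgCl2, DTT, Tween20, BSA · Reagent – Cy5/quencher beacon DNA duplex and ATP to start · Compound – single 10.9 µM dose · Timing – 1 h at 25 °C · Technique – Cy5 beacon fluorescence read at start and 1 h · Measure – % inhibition of unwinding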
p-CIP stab down: p/CIP-EGFP fusion destabilizers, primary screen, fluorescence, F442A cells; decrease of EGFP signal, % at 10 µM; AID 1984, 2009; 16 h; actives 0.01% (n = 290,000);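 active = EGFP signal decrease of at least 30% at 10 µM or well 3 SD below plate mean, unless failing retest; inactive = the rest, including hits failing retest or dose response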
HCV core dimer: inhibitors of HCV core protein dimerization, primary screen, biochemical, TR-FRET, high-throughput; actives 0.33% (n = 300,000); inhibition, % at 5 µM; AID 1899, 2009; TR-FRET GST/Flag-core106 dimerization, 1536-well;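 active = inhibition above the mean of all tested compounds plus 3 SD, set per screening campaign, cut at about 45% in these data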
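System – GST-tagged and Flag-tagged HCV core protein residues 1-106 · Repeats – one well for each compound · Technique – TR-FRET 671 and 617 nm emission · Doses – one concentration, 5 µM, in 0.5% DMSO · Times – 4 h, 22.5 °C incubation · Also added – Eu donor and XL665 acceptor anti-tag antibodies · Measure – percent inhibition of core106 dimerization signal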
GPR7 antag: GPR7 receptor antagonists, primary screen, cell-based, fluorescence, single concentration. GPR7-expressing cells, fluorescence antagonist assay. actives 1.1% (n = 290,000). inhibition, % at 4.4 µM; in the data active = inhibition above about 16%, passing the limit was not always enough;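 also: cells stimulated with the agonist NPW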
GPR7 antag conf: GPR7 receptor antagonists, confirmation, cell-based, fluorescence, single concentration. shares compounds with GPR7 antag. AID 1952, 2009. GPR7-expressing cells, calcium fluorescence antagonist mode. inhibition, % at 4.4 µM. actives 52% (n = 2,400); in the data active = inhibition above about 24%;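 also: stimulated with the GPR7 agonist NPW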
MCHR1 antagonist: MCHR1 antagonists in cells, counter-screen for GPR7 antagonist project, cell-based, fluorescence, human; shares compounds with GPR7 antag; inhibition, % at 4.4 µM; actives 62% (n = 2,400); MCHR1-expressing cells, fluorescence antagonist assay; in the data active = inhibition above about 22%
Each line names hits and unclear results; the compound was inactive in the other large screens (follow-up assays come after a bar, where shown).

Cn1cc(S(=O)(=O)N2CCCC2)cc1C(=O)N1CCN(c2ccccc2)CC1	none
CCOC(=O)C1=C(c2ccccc2)NC(=O)NC1c1ccc(O)c(OCC)c1 (configuration not stated)	none
CS(=O)(=O)N(Cc1ccc(C(=O)N2CCc3ccccc3C2)cc1)c1ccccc1	none
CCCCC(c1nnnn1C1CCCC1)N1CCN(C2CCCC2)CC1 (configuration not stated)	none
Cc1nc2c(C(=O)NCCc3ccccc3Cl)c[nH]n2c(=O)c1Cl	none
N#Cc1c(-c2ccco2)cc(-c2ccccc2)[nH]c1=O	none
O=C(Nc1nnc(CCc2ccccc2)s1)c1cccc(F)c1	none
Cc1ccc(COc2ccc(CNCCCN3CCCCCC3=O)cc2)cc1	none
COc1ccccc1NC(=O)COC(=O)/C=C/c1ccc2c(c1)OCO2	GPR7 antag 33 | GPR7 antag conf inactive | MCHR1 antagonist inactive
CCCNC(=O)COc1ccc(-c2nn(C)c(=O)c3ccccc23)cc1	none
O=C(NCCC(=O)N1CCCC(C(F)(F)F)C1)c1ccccc1Cl (configuration not stated)	none
COc1ccc(C(=O)Nc2c3c(nn2-c2ccc(Cl)cc2)CS(=O)(=O)C3)cc1	none
NNC(=O)c1oc2nc(-c3cccs3)cc(-c3ccco3)c2c1N	none
Cc1cc(-c2nnco2)c(C)n1-c1ccc(F)cc1	none
Cc1cc(Br)cc2c1NC(=O)C2(O)CC(=O)c1ccco1 (configuration not stated)	none
O=C(COc1ccc(Cl)cc1)Nc1ccc(Cc2ccncc2)cc1	GPR7 antag 28 | GPR7 antag conf 32 | MCHR1 antagonist 49
CCCCCCOc1ccc(/C(C)=N/NC2=NCCN2)cc1[N+](=O)[O-]	none
CCc1cc2c(NCc3ccccc3)nc(C)nc2s1	GPR7 antag 22.6 | GPR7 antag conf inactive | MCHR1 antagonist 38.0
COc1ccccc1N(CC(=O)NC1CCCC1)C(=O)c1oc(C(C)(C)C)cc1C	GPR7 antag 43.6 | GPR7 antag conf 37.3 | MCHR1 antagonist 47.7
CC(=O)c1ccc(OCC(O)CN(C)CCOc2ccc(Br)cc2)cc1 (configuration not stated)	GPR7 antag 23 | GPR7 antag conf 37 | MCHR1 antagonist 55
Fc1ccccc1CSc1nnc(-c2cnccn2)n1Cc1ccco1	none
O=C(NCc1ccccc1)C(c1ccc(F)cc1)N(C(=O)c1csnn1)C1CC1 (configuration not stated)	none
O=C(CN(Cc1ccccc1)S(=O)(=O)c1ccc(F)cc1)NCc1cccnc1	none
CC(CC(=O)N1CCN(c2cccc(Cl)c2)CC1)S(=O)(=O)c1ccc2c(c1)NC(=O)CO2 (configuration not stated)	GPR7 antag 28 | GPR7 antag conf 37 | MCHR1 antagonist 77
COc1ccccc1C(=O)N1CCN(c2cccc(Cl)c2)CC1	GPR7 antag 25 | GPR7 antag conf inactive | MCHR1 antagonist 25
CCn1c(COc2ccc(C)cc2)nnc1SCC(=O)NCc1ccco1	GPR7 antag 24 | GPR7 antag conf inactive | MCHR1 antagonist inactive
Cc1ccc(-c2csc(NC(=O)C3CCN(S(=O)(=O)c4cccs4)CC3)n2)cc1	GPR7 antag 39 | GPR7 antag conf 43 | MCHR1 antagonist 57
O=C(/C=C/Nc1ccccc1Br)c1ccccn1	GPR7 antag 30 | GPR7 antag conf inactive | MCHR1 antagonist inactive
c1ccc(COc2ccc(Nc3ncnc4nc[nH]c34)cc2)cc1	GPR7 antag 34 | GPR7 antag conf inactive | MCHR1 antagonist 23
COc1ccc(C2CCCN2CC(O)COc2ccccc2C(C)C)cc1 (configuration not stated)	GPR7 antag 24.1 | GPR7 antag conf 32.6 | MCHR1 antagonist 41.0
Cc1cc(C[n+]2ncsc2N)c2ncccc2c1	none

Source: PubChem BioAssay (several laboratories)
